# Laboratory results: ChEMBL document CHEMBL4130455, “Design, Synthesis, and Evaluation of Tetrahydropyrrolo[1,2-c]pyrimidines as Capsid Assembly Inhibitors for HBV Treatment” (ACS Med Chem Lett, 2017)
# Legend:
# Hepatitis B virus [1] = assay: Antiviral activity against HBV infected in human HepG2.2.15 cells assessed as inhibition of viral DNA level incubated for 3 days followed by medium replacement measured after 3 days by RT-PCR method; format: functional, organism-based; conditions: HepG2.2.15, 72 h
# In short: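 HepG2.2.15 cells seeded at 4 × 10^4 cells/well, compound exposure 3 days, then fresh medium and a further 3-day incubation. Supernatants collected and stored at −80 °C. HBV DNA extracted from supernatant and quantified by qPCR. IC50 reported as the mean of three experiments.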
# [2] = AUC (0 to last) in Balb/c mouse at 10 mg/kg, po administered via gavage by LC-MS/MS analysis; format: ADME, organism-based; design: dose 10 mg/kg, time 0 - last, route oral; conditions: in vivo
# In short: (§1)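 Single-dose PK in female Balb/c mice, n = 3 per compound; dosing vehicle 0.5% HEC, formulated at 1.00 mg/mL.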
# [3] = AUC (0 to last) in Balb/c mouse at 1 mg/kg, iv administered as bolus by LC-MS/MS analysis; format: ADME, organism-based; design: dose 1 mg/kg, time 0 - last, route intravenous; conditions: in vivo; in short: as §1
# [4] = Volume of distribution at steady state in Balb/c mouse at 1 mg/kg, iv administered as bolus by LC-MS/MS analysis; format: ADME, organism-based; conditions: in vivo, read-out: Vdss; in short: as §1
# Cytochrome P450 2C19 = Cytochrome P450 2C19 (Homo sapiens, UniProt P33261); assay: Inhibition of CYP2C19 in human liver microsomes using S-mephenytoin as substrate preincubated for 10 mins followed by substrate addition measured after 10 mins in presence of NADPH by LC-MS/MS analysis; format: ADME
# Cytochrome P450 2C19, sequence (P33261 whole entry): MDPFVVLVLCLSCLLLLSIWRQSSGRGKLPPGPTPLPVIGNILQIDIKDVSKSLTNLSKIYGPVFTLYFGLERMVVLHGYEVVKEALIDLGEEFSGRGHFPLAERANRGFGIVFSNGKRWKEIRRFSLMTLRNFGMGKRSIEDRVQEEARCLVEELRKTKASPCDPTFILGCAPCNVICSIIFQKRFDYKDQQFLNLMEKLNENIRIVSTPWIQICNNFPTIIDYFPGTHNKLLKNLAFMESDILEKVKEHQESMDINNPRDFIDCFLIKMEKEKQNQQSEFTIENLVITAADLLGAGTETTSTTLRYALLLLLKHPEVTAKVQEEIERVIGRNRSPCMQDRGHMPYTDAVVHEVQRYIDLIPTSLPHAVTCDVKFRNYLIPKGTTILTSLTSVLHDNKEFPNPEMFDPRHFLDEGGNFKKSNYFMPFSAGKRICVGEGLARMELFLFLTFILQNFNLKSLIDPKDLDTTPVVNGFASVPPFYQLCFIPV
# [5] = Oral bioavailability in Balb/c mouse at 10 mg/kg administered via gavage by LC-MS/MS analysis; format: ADME, organism-based; conditions: in vivo; in short: as §1
# Hepatitis B virus [6] = assay: Antiviral activity against HBV1.3 mer infected in hydrodynamic injection BALB/c mouse model assessed as log reduction in viral DNA in liver at 50 mg/kg, po bid measured on day 7 by real-time PCR method relative to control; format: functional
# In short: (§2)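 HBV DNA mouse model established by hydrodynamic injection. Mice, n = 6 per group, dosed orally twice daily with compound or vehicle (0.5% HEC). HBV DNA in plasma and liver measured by qPCR; log reduction taken versus the vehicle group. Error shown as standard error; significance by Student's t test.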
# Cytochrome P450 2D6 = Cytochrome P450 2D6 (Homo sapiens, UniProt P10635); assay: Inhibition of CYP2D6 in human liver microsomes using dextromethorphan as substrate preincubated for 10 mins followed by substrate addition measured after 10 mins in presence of NADPH by LC-MS/MS analysis; format: ADME; conditions: read-out: INH
# Cytochrome P450 2D6, sequence (P10635 whole entry): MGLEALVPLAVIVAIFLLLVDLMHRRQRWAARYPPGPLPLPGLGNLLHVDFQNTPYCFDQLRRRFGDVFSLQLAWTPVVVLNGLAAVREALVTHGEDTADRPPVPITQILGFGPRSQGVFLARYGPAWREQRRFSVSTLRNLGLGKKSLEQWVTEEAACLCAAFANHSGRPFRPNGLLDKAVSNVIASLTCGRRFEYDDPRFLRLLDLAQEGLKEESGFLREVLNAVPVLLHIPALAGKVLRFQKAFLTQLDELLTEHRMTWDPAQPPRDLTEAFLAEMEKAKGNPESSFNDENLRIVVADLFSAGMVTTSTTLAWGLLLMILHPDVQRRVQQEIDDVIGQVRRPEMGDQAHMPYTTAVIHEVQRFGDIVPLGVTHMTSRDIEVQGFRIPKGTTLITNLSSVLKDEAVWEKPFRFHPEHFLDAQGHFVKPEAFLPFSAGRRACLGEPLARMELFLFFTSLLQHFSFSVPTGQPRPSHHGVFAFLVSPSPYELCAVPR
# [7] = Half life in Balb/c mouse at 1 mg/kg, iv administered as bolus by LC-MS/MS analysis; format: ADME, organism-based; conditions: in vivo; in short: as §1
# [8] = Cmax in Balb/c mouse at 10 mg/kg, po administered via gavage by LC-MS/MS analysis; format: ADME, organism-based; design: dose 10 mg/kg, route oral; conditions: in vivo; in short: as §1
# Cytochrome P450 3A4 = Cytochrome P450 3A4 (Homo sapiens, UniProt P08684); assay: Inhibition of CYP3A4 in human liver microsomes using midazolam as substrate preincubated for 10 mins followed by substrate addition measured after 10 mins in presence of NADPH by LC-MS/MS analysis; format: ADME; conditions: read-out: INH
# Cytochrome P450 3A4, sequence (P08684 whole entry): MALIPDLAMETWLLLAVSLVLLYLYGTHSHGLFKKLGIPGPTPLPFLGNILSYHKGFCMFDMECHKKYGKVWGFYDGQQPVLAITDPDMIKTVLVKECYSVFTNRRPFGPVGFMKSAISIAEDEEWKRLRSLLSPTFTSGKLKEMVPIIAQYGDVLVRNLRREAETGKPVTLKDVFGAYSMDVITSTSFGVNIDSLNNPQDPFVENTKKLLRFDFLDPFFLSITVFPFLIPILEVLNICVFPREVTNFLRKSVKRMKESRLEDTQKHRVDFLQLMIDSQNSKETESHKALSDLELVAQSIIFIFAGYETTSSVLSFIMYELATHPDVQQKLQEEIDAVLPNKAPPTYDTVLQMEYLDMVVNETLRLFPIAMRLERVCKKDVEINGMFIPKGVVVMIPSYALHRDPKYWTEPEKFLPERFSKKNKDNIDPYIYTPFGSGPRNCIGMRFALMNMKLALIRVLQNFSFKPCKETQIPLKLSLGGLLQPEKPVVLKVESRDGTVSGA
# Cytochrome P450 2C9 = Cytochrome P450 2C9 (Homo sapiens, UniProt P11712); assay: Inhibition of CYP2C9 in human liver microsomes using diclofenac as substrate preincubated for 10 mins followed by substrate addition measured after 10 mins in presence of NADPH by LC-MS/MS analysis; format: ADME
# Cytochrome P450 2C9, sequence (P11712 whole entry): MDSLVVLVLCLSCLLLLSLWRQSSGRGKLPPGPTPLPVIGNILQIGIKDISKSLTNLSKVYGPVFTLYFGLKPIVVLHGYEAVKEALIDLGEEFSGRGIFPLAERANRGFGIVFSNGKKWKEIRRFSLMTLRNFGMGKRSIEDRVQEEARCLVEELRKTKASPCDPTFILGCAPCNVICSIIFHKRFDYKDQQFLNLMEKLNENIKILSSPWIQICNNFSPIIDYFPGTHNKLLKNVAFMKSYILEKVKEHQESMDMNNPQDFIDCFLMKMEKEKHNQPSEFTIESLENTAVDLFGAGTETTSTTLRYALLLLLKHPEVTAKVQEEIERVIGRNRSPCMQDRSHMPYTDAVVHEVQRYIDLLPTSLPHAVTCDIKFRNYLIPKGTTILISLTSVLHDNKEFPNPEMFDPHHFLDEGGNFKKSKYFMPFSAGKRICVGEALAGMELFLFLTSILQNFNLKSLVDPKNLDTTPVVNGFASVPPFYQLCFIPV
# [9] = Lipophilicity, log D of the compound; format: physicochemical; conditions: octanol/water
# Cytochrome P450 1A2 = molecular target: T1, Cytochrome P450 1A2 (Homo sapiens, UniProt P05177); assay: Inhibition of CYP1A2 in human liver microsomes using phenacetin as substrate preincubated for 10 mins followed by substrate addition measured after 10 mins in presence of NADPH by LC-MS/MS analysis; format: ADME
# T1 sequence (P05177 whole entry): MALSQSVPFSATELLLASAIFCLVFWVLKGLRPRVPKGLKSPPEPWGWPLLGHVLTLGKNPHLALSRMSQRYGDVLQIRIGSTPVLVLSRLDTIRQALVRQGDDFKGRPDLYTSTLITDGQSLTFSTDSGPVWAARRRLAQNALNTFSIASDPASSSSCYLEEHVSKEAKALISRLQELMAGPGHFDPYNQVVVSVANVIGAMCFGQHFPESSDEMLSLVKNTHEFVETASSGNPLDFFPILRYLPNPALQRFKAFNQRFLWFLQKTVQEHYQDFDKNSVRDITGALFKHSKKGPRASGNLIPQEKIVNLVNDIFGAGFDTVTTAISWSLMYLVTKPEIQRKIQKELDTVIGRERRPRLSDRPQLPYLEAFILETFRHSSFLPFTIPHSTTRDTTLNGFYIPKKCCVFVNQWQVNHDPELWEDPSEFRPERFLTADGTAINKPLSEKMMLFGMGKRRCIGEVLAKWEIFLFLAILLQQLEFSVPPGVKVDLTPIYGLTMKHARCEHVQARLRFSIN
# [10] = Ratio of AUC (0 to 4 hrs) in Balb/c mouse liver to plasma administered orally by LC-MS/MS analysis; format: ADME; conditions: liver and plasma, po, read-out: Ratio AUC
# [11] = Clearance in Balb/c mouse at 1 mg/kg, iv administered as bolus by LC-MS/MS analysis; format: ADME, organism-based; conditions: in vivo; in short: as §1
# [12] = Kinetic solubility of the compound; format: physicochemical; conditions: read-out: Kinetic_solubility
# Hepatitis B virus [13] = assay: Antiviral activity against HBV1.3 mer infected in hydrodynamic injection BALB/c mouse model assessed as log reduction in viral DNA in plasma at 50 mg/kg, po bid measured on day 3 by real-time PCR method relative to control; format: functional; in short: as §2
# Hepatitis B virus [14] = assay: Antiviral activity against HBV1.3 mer infected in hydrodynamic injection BALB/c mouse model assessed as log reduction in viral DNA in plasma at 50 mg/kg, po bid measured on day 5 by real-time PCR method relative to control
# Core antigen = Core antigen (Hepatitis B virus, UniProt Q03732); assay: Inhibition of HBV C150-Bodipy FL N-(2-aminoethyl) maleimide labeled capsid assessed as reduction in NaCl-induced capsid assembly preincubated for 15 mins followed by NaCl addition measured after 1 hr by fluorescence quenching assay
# Core antigen, sequence (Q03732 whole entry): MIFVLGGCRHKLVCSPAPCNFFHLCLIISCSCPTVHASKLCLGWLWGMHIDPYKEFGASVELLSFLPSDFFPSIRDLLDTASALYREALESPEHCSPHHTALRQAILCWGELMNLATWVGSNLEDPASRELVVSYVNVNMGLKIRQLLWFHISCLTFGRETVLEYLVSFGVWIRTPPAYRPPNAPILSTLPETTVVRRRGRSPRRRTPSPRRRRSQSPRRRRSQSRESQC
SMILES,IC50 (Hepatitis B virus [1]) [µM],also measured
O=C(OCC(F)F)C1=C2CCCN2C(c2nccs2)=NC1c1ccc(F)cc1Cl (configuration not stated),2,
CCOC(=O)C1=C2CCCN2C(c2nccs2)=NC1c1nccs1 (configuration not stated),> 10,
COC(=O)C1=C2C[C@@H](NC(=O)OC(C)(C)C)CN2C(c2nccs2)=N[C@H]1c1ccc(F)cc1Cl,50,
COC(=O)C1=C2C[C@H](NS(C)(=O)=O)CN2C(c2nccs2)=N[C@H]1c1ccc(F)c(F)c1F,10,
CCOC(=O)C1=C2CCCN2C(c2ccsn2)=NC1c1ccc(F)cc1Cl (configuration not stated),2.8,
CCOC(=O)C1=C2CCN2C(c2nccs2)=NC1c1ccc(F)cc1Cl (configuration not stated),4.1,
CCOC(=O)C1=C2CCCN2C(c2nccs2)=NC1c1cc(Cl)sc1Cl (configuration not stated),1.7,
CCOC(=O)C1=C2CCCN2C(c2ncc(F)cc2F)=NC1c1ccc(F)cc1Cl (configuration not stated),1.6,
CCOC(=O)C1=C2CNC(=O)CN2C(c2nccs2)=NC1c1ccc(F)cc1Br (configuration not stated),3.5,
CCOC(=O)C1=C2CNCCN2C(c2nccs2)=NC1c1ccc(F)cc1Br (configuration not stated),9.3,
CCOC(=O)C1=C2CCCN2C(c2nccs2)=NC1c1ccncc1Cl (configuration not stated),> 10,
CCOC(=O)C1=C2CCCN2C(c2ccc(F)cn2)=NC1c1ccc(F)cc1Cl (configuration not stated),8.3,
COCCOC(=O)C1=C2CCCN2C(c2nccs2)=NC1c1ccc(F)cc1Cl (configuration not stated),> 10,
CCOC(=O)C1=C2CCCN2C(c2ccccn2)=NC1c1ccc(F)cc1Cl (configuration not stated),> 10,
CCOC(=O)C1=C2COCCN2C(c2nccs2)=NC1c1ccc(F)cc1Br (configuration not stated),2.5,
CCOC(=O)C1=C2CCCN2C(C2CC2)=NC1c1ccc(F)cc1Cl (configuration not stated),> 10,
CCOC(=O)C1=C2CCCN2C(c2nccs2)=NC1c1cccc(F)c1Cl (configuration not stated),0.31,
CCOC(=O)C1=C2CCCN2C(c2nccs2)=NC1c1ccc(F)c(F)c1 (configuration not stated),0.43,
CCOC(=O)C1=C2CCCN2C(c2nccs2)=NC1c1ccc(F)cc1 (configuration not stated),1.2,
CCOC(=O)C1=C2CCCN2C(c2nccs2)=NC1c1ccc(F)cc1Br (configuration not stated),0.21,
COC(=O)C1=C2C[C@H](NC(=O)OC(C)(C)C)CN2C(c2nccs2)=N[C@H]1c1ccc(F)cc1Cl,30,
CCOC(=O)C1=C2CCCN2C(c2nccs2)=NC1c1ccc(F)cc1Cl (configuration not stated),0.3,
COC(=O)C1=C2C[C@H](NS(C)(=O)=O)CN2C(c2nccs2)=N[C@H]1c1ccc(F)cc1Cl,0.01,AUC(0-t) [2]: 9.1 µM·h; AUC(0-t) [3]: 1.7 µM·h; Vd [4]: 2 L/kg; INH (Cytochrome P450 2C19): 39 µM; bioavailability [5]: 54%; FC (Hepatitis B virus [6]): 0.68; IC50 (Cytochrome P450 2D6): > 50 µM; half-life [7]: 1.1 h; Cmax [8]: 4.7 µM; IC50 (Cytochrome P450 3A4): 11 µM; INH (Cytochrome P450 2C9): 28 µM; logD [9]: 2.8; INH (Cytochrome P450 1A2): > 50 µM; Kp [10]: 10; clearance [11]: 21 mL/min/kg; solubility kinetic [12]: 22 µM; FC (Hepatitis B virus [13]): 2.05; FC (Hepatitis B virus [14]): 2.57; IC50 (Core antigen): 0.8 µM
CN(C)CCOC(=O)C1=C2CCCN2C(c2nccs2)=NC1c1ccc(F)cc1Cl (configuration not stated),> 10,

SMILES,IC50 (Hepatitis B virus [1]) [µM],also measured
CCOC(=O)C1=C2C[C@H](O)CN2C(c2nccs2)=NC1c1ccc(F)cc1Cl (some centres not stated),320,
CCOC(=O)C1=C2CCCCN2C(c2nccs2)=NC1c1ccc(F)cc1Cl (configuration not stated),1.4,
CCOC(=O)C1=C2CCCN2C(c2nccs2)=NC1c1ccc(F)cc1C (configuration not stated),0.45,
CCOC(=O)C1=C2CN(S(C)(=O)=O)CCN2C(c2nccs2)=NC1c1ccc(F)cc1Br (configuration not stated),0.81,
CCOC(=O)C1=C2CCC(C)N2C(c2nccs2)=NC1c1ccc(F)cc1Cl (configuration not stated),8000,
CCOC(=O)C1=C2CCCN2C(c2nccs2)=NC1c1cnn(C)c1 (configuration not stated),> 10,
CCOC(=O)C1=C2CCCN2C(c2nccs2)=NC1c1cc(F)ccc1Cl (configuration not stated),> 10,
CCOC(=O)C1=C2C[C@H](NS(C)(=O)=O)CN2C(c2nccs2)=N[C@H]1c1ccc(F)cc1Cl,10,
COCOC(=O)C1=C2CCCN2C(c2nccs2)=NC1c1ccc(F)cc1Cl (configuration not stated),2.1,
COC(=O)C1=C2C[C@@H](NS(C)(=O)=O)CN2C(c2nccs2)=N[C@H]1c1ccc(F)cc1Cl,0.06,
CCOC(=O)C1=C2CCCN2C(c2ncc(F)cn2)=NC1c1ccc(F)cc1Cl (configuration not stated),> 10,
CCOC(=O)C1=C2CCCN2C(c2nccn2C)=NC1c1ccc(F)cc1Cl (configuration not stated),2,
COC(=O)C1=C(C)NC(c2ncc(F)cc2F)=N[C@H]1c1ccc(F)cc1Cl,0.075,
CCOC(=O)C1=C2CCCN2C(c2nccs2)=NC1c1ncc(F)cc1F (configuration not stated),> 10,
CCOC(=O)C1=C2C[C@@H](NS(C)(=O)=O)CN2C(c2nccs2)=N[C@H]1c1ccc(F)cc1Cl,70,
CONC(=O)C1=C2CCCN2C(c2nccs2)=NC1c1ccc(F)cc1Cl (configuration not stated),5,
CCOC(=O)C1=C2CN(C(C)=O)CCN2C(c2nccs2)=NC1c1ccc(F)cc1Br (configuration not stated),0.77,
CCOC(=O)C1=C2CCCN2C(N2CCOCC2)=NC1c1ccc(F)cc1Cl (configuration not stated),> 10,
CCOC(=O)C1=C2CCCN2C(c2nccs2)=NC1c1ccc(F)cc1F (configuration not stated),0.51,
CCOC(=O)C1=C2CCCN2C(c2ncco2)=NC1c1ccc(F)cc1Cl (configuration not stated),6.3,
COC(=O)C1=C2CCCN2C(c2nccs2)=NC1c1ccc(F)cc1Cl (configuration not stated),0.32,
CCOC(=O)C1=C2C[C@H](N(C)C)CN2C(c2nccs2)=N[C@H]1c1ccc(F)cc1Br,500,
CCOC(=O)C1=C2CCCN2C(c2cnn(C)c2)=NC1c1ccc(F)cc1Cl (configuration not stated),> 10,
CCOC(=O)C1=C2CCCN2C(c2nccs2)=NC1c1c(F)cccc1Cl (configuration not stated),> 10,
